According to ChEMBL document CHEMBL5058577, “EUbOPEN Chemogenomics Library 2 (Multiplex)” (2022):

Test system: HEK-293T
Assay: Multiplex assay against HEK293T
Type: toxicity, cell-based
Conditions: human
How it was run: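 Live cells were stained at seeding with Hoechst33342, BioTracker Green Microtubule Cytoskeleton Dye, MitoTracker Red and Annexin V Alexa Fluor 680. Following compound addition, they were imaged on a CQ1 microscope at 37°C and 5% CO2 and gated by CellPathfinder machine learning into Hoechst high-intensity objects or normal cells, with normal cells split into healthy, pyknosed or fragmented nuclei and pyknosed cells into mitotic or apoptotic. Tubulin, mitochondrial-mass and membrane-permeability phenotypes are per cents of healthy-nucleus cells.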

[1] = 12 h, 1 µM, compound concentration 1 uM, replicate 1
[2] = 12 h, 1 µM, compound concentration 1 uM, replicate 2
[3] = 12 h, 10 µM, compound concentration 10 uM, replicate 1
[4] = 12 h, 10 µM, compound concentration 10 uM, replicate 2
[5] = 24 h, 1 µM, compound concentration 1 uM, replicate 1
[6] = 24 h, 1 µM, compound concentration 1 uM, replicate 2
[7] = 24 h, 10 µM, compound concentration 10 uM, replicate 1
[8] = 24 h, 10 µM, compound concentration 10 uM, replicate 2
[9] = 48 h, 1 µM, compound concentration 1 uM, replicate 1
[10] = 48 h, 1 µM, compound concentration 1 uM, replicate 2
[11] = 48 h, 10 µM, compound concentration 10 uM, replicate 1
[12] = 48 h, 10 µM, compound concentration 10 uM, replicate 2

SMILES: Cc1ccc(F)cc1C(=O)Nc1ccc(C(=O)N2Cc3cccn3Cc3ccccc32)c(Cl)c1 [LIXIVAPTAN]
- Population Apoptotic (%) [1]: 36%
- Population Fragmented Nuclei (%) [1]: 5%
- Population Healthy Nuclei (%) [1]: 83%
- Population Hoechst High Intensity Objects (%) [1]: 7%
- Population Membrane Permeable-Phenotype (%) [1]: 0%
- Population Mitochondria Different-Phenotype (%) [1]: 45%
- Population Mitotic Cells (%) [1]: 63%
- Population Normal (%) [1]: 92%
- Population Pyknosed Nuclei (%) [1]: 10%
- Population Tubulin-Different-Phenotype (%) [1]: 38%
- Total Cell Count [1]: 486
- Population Apoptotic (%) [2]: 40%
- Population Fragmented Nuclei (%) [2]: 6%
- Population Healthy Nuclei (%) [2]: 74%
- Population Hoechst High Intensity Objects (%) [2]: 5%
- Population Mitochondria Different-Phenotype (%) [2]: 57%
- Population Mitotic Cells (%) [2]: 60%
- Population Normal (%) [2]: 94%
- Population Pyknosed Nuclei (%) [2]: 19%
- Population Tubulin-Different-Phenotype (%) [2]: 32%
- Total Cell Count [2]: 335
- Population Apoptotic (%) [3]: 46%
- Population Fragmented Nuclei (%) [3]: 6%
- Population Healthy Nuclei (%) [3]: 70%
- Population Hoechst High Intensity Objects (%) [3]: 10%
- Population Membrane Permeable-Phenotype (%) [3]: 0%
- Population Mitochondria Different-Phenotype (%) [3]: 75%
- Population Mitotic Cells (%) [3]: 53%
- Population Normal (%) [3]: 89%
- Population Pyknosed Nuclei (%) [3]: 22%
- Population Tubulin-Different-Phenotype (%) [3]: 78%
- Total Cell Count [3]: 339
- Population Apoptotic (%) [4]: 50%
- Population Healthy Nuclei (%) [4]: 67%
- Population Hoechst High Intensity Objects (%) [4]: 6%
- Population Membrane Permeable-Phenotype (%) [4]: 1%
- Population Mitochondria Different-Phenotype (%) [4]: 81%
- Population Mitotic Cells (%) [4]: 50%
- Population Normal (%) [4]: 93%
- Population Pyknosed Nuclei (%) [4]: 25%
- Population Tubulin-Different-Phenotype (%) [4]: 67%
- Total Cell Count [4]: 357
- Population Apoptotic (%) [5]: 30%
- Population Fragmented Nuclei (%) [5]: 9%
- Population Healthy Nuclei (%) [5]: 77%
- Population Hoechst High Intensity Objects (%) [5]: 5%
- Population Membrane Permeable-Phenotype (%) [5]: 0%
- Population Mitochondria Different-Phenotype (%) [5]: 30%
- Population Mitotic Cells (%) [5]: 69%
- Population Normal (%) [5]: 94%
- Population Pyknosed Nuclei (%) [5]: 13%
- Population Tubulin-Different-Phenotype (%) [5]: 24%
- Total Cell Count [5]: 595
- Population Apoptotic (%) [6]: 36%
- Population Fragmented Nuclei (%) [6]: 10%
- Population Healthy Nuclei (%) [6]: 76%
- Population Hoechst High Intensity Objects (%) [6]: 7%
- Population Mitochondria Different-Phenotype (%) [6]: 42%
- Population Mitotic Cells (%) [6]: 63%
- Population Normal (%) [6]: 92%
- Population Tubulin-Different-Phenotype (%) [6]: 22%
- Total Cell Count [6]: 423
- Population Apoptotic (%) [7]: 37%
- Population Fragmented Nuclei (%) [7]: 5%
- Population Healthy Nuclei (%) [7]: 69%
- Population Hoechst High Intensity Objects (%) [7]: 7%
- Population Membrane Permeable-Phenotype (%) [7]: 0%
- Population Mitochondria Different-Phenotype (%) [7]: 74%
- Population Mitotic Cells (%) [7]: 62%
- Population Normal (%) [7]: 92%
- Population Pyknosed Nuclei (%) [7]: 24%
- Population Tubulin-Different-Phenotype (%) [7]: 71%
- Total Cell Count [7]: 392
- Population Apoptotic (%) [8]: 58%
- Population Fragmented Nuclei (%) [8]: 8%
- Population Healthy Nuclei (%) [8]: 72%
- Population Hoechst High Intensity Objects (%) [8]: 6%
- Population Mitochondria Different-Phenotype (%) [8]: 78%
- Population Mitotic Cells (%) [8]: 41%
- Population Normal (%) [8]: 93%
- Population Pyknosed Nuclei (%) [8]: 19%
- Population Tubulin-Different-Phenotype (%) [8]: 69%
- Total Cell Count [8]: 401
- Population Apoptotic (%) [9]: 22%
- Population Fragmented Nuclei (%) [9]: 12%
- Population Healthy Nuclei (%) [9]: 80%
- Population Hoechst High Intensity Objects (%) [9]: 2%
- Population Membrane Permeable-Phenotype (%) [9]: 0%
- Population Mitochondria Different-Phenotype (%) [9]: 19%
- Population Mitotic Cells (%) [9]: 77%
- Population Normal (%) [9]: 97%
- Population Pyknosed Nuclei (%) [9]: 6%
- Population Tubulin-Different-Phenotype (%) [9]: 17%
- Total Cell Count [9]: 995
- Population Apoptotic (%) [10]: 17%
- Population Hoechst High Intensity Objects (%) [10]: 4%
- Population Mitochondria Different-Phenotype (%) [10]: 24%
- Population Mitotic Cells (%) [10]: 82%
- Population Normal (%) [10]: 95%
- Population Pyknosed Nuclei (%) [10]: 7%
- Population Tubulin-Different-Phenotype (%) [10]: 21%
- Total Cell Count [10]: 643
- Population Apoptotic (%) [11]: 43%
- Population Fragmented Nuclei (%) [11]: 9%
- Population Healthy Nuclei (%) [11]: 74%
- Population Hoechst High Intensity Objects (%) [11]: 7%
- Population Membrane Permeable-Phenotype (%) [11]: 0%
- Population Mitochondria Different-Phenotype (%) [11]: 72%
- Population Mitotic Cells (%) [11]: 56%
- Population Normal (%) [11]: 92%
- Population Pyknosed Nuclei (%) [11]: 16%
- Population Tubulin-Different-Phenotype (%) [11]: 69%
- Total Cell Count [11]: 489
- Population Apoptotic (%) [12]: 46%
- Population Fragmented Nuclei (%) [12]: 11%
- Population Hoechst High Intensity Objects (%) [12]: 8%
- Population Mitochondria Different-Phenotype (%) [12]: 71%
- Population Mitotic Cells (%) [12]: 53%
- Population Normal (%) [12]: 91%
- Population Pyknosed Nuclei (%) [12]: 14%
- Population Tubulin-Different-Phenotype (%) [12]: 59%
- Total Cell Count [12]: 437
